Results on 5 compounds are retold here after article PMC3169777 (European Journal of Clinical Pharmacology, 2011).

The structures appear in SMILES notation. Where two headings read alike, the source gives them in different places. Where only a bound is given, the exact number is not on record here.

Data set [1] in a line: Simulation of multiple-dose profiles using the single-dose data. On the set-up: species or system human. As to conditions: once-a-day regimen, data not shown.
The test system of the next data set is ETA receptors. The settings on record: isolated rat aortic and tracheal preparations; cited from earlier work.
Data set [2] is described as follows: Metabolic profiling of plasma and urine. The class given is in vivo, human. The settings on record: pooled urine of two subjects, 600-mg dose group.
The conditions of data set [3]: rats; cited from earlier work.
The next data set deals with ETB receptors. The settings on record: isolated rat aortic and tracheal preparations; cited from earlier work.
For another data set, the system named is ETA and ETB receptors. As to conditions: cited from earlier work.
For a further data set, the system named is bile salts. The settings on record: rats, ref Actelion Pharmaceuticals, data on file, cited from earlier work.
Data set [4] concerns patients with treatment-resistant hypertension. As to conditions: cited from earlier work.
Data set [5] deals with human hepatic transporters. The settings on record: preclinical models, cited from earlier work.
The subject of a further data set is healthy male subjects. The data set is described as follows: Safety and tolerability. The class given is in vivo, human. As to conditions: for Abdominal pain: number of subjects reporting adverse event / Back pain: number of subjects reporting adverse event / Flushing: number of subjects reporting adverse event / Headache: number of subjects reporting adverse event / Hepatic function abnormal: number of subjects reporting adverse event / Leukocytosis: number of subjects reporting adverse event / Nasopharyngitis: number of subjects reporting adverse event / Nausea: number of subjects reporting adverse event / Neck pain: number of subjects reporting adverse event / Rhinitis: number of subjects reporting adverse event / Vomiting: number of subjects reporting adverse event: n = 6. The procedure, abridged:
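Double-blind, randomised, placebo-controlled single-ascending-dose design in healthy males: new group of 8 per level (6 active, 2 placebo), doses 0.2–600 mg, fasted. Next dose given only after safety review. Confinement from about 12 h predose to 48 h postdose. Adverse events, vital signs, 12-lead ECG, clinical laboratory and physical examination recorded. Descriptive analysis with placebo subjects pooled.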

The format of data set [6] is in vivo. The settings on record: male, human, plasma, plasma macitentan. The essentials: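 Single fasted doses of 0.2–600 mg were given, 6 active subjects per group. EDTA plasma was spun 10 min at 1,500 g, 4°C, and stored at −20°C. Sampling ran to 48 h, or 144 h for the 300 and 600 mg groups. Parent and metabolite were quantified by validated LC-MS/MS (linear 1–2,000 ng/ml, LOQ 1.0 ng/ml). Cmax, tmax, AUC and t1/2 were derived non-compartmentally.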

The subject of a further data set is total bile salts. The data set can be described thus: Serum total bile salts. The class given is in vivo, human. The procedure, abridged:
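Venous blood was drawn predose and at 1, 2, 3 and 4 h in fasted subjects, with no later draws because of a meal. Tubes without anticoagulant stood 30 min at room temperature, were spun 10 min at 1,500 g, 4°C, and serum was kept at −20°C. An enzymatic assay was used (detection limit 1 μmol/l). AUC0–4h was derived non-compartmentally and compared with placebo by ANOVA (P < 0.05).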

Take `NS(=O)(=O)Nc1ncnc(OCCOc2ncc(Br)cn2)c1-c1ccc(Br)cc1` [ACT-132577]: in data set [1], the “predicted accumulation factor upon repeated dosing” value is given as 10. Moreover, in the data set on ETA receptors, the “fold less potent than macitentan in blocking ETA receptors” value is listed as “up to 5 fold”. Moreover, in [2], the detection in urine result is “no macitentan and ACT-132577 could be detected”. Further, the half-life in data set [3] is given as 8.5 h. Also, the “fold less potent than macitentan in blocking ETB receptors” value with ETB receptors is recorded as “up to 5 fold”. The “selectivity for ETA receptors over ETB receptors” value in the data set with ETA and ETB receptors is on record as approximately 16 fold. Further, the “affinity for ETA and ETB receptors compared with macitentan” value with ETA and ETB receptors (preclinical experiments) is “lower”. Besides, the “potency as endothelin receptor antagonist compared with macitentan” value in the data set with ETA and ETB receptors (receptor binding and functional assays) is given as “less potent”.
For the compound `COc1ccccc1Oc1c(NS(=O)(=O)c2ccc(C(C)(C)C)cc2)nc(-c2ncccn2)nc1OCCO` [bosentan, reference compound], the “effect on plasma bile salts” value in the data set with bile salts (intravenous administration) is recorded as “acute increase in plasma bile salts”.
Take `COc1cc(OC)nc(O[C@H](C(=O)O)C(OC)(c2ccccc2)c2ccccc2)n1` [darusentan]: the “oedema or fluid retention, patients affected” value in data set [4] is reported as 27%.
For `CCCNS(=O)(=O)Nc1ncnc(OCCOc2ncc(Br)cn2)c1-c1ccc(Br)cc1` [macitentan, N-[5-(4-Bromophenyl)-6-(2-(5-bromopyrimidin-2-yloxy)ethoxy)pyrimidin-4-yl]-N′-propylsulfamide], the “predicted accumulation factor upon repeated dosing” value in data set [1] was 1.7. Also, in [5] (ref Actelion Pharmaceuticals, data on file), the “inhibition of human hepatic transporters” value was “did not inhibit”. In addition, the “increased alanine aminotransferase, times the upper limit of normal” value in the data set with healthy male subjects (one subject, 600 mg macitentan, 7 days after drug administration) is ≤ 2 times the upper limit of normal. Besides, in the data set on healthy male subjects (single dose 0.2 mg macitentan), the “Abdominal pain: number of subjects reporting adverse event” value (“Abdominal pain: number” for short) is on record as 0, the “Back pain: number of subjects reporting adverse event” value (shortened to “Back pain: number”) is listed as 0, the “Flushing: number of subjects reporting adverse event” value (shortened to “Flushing: number”) was 0 and the “Headache: number of subjects reporting adverse event” value (from here on “Headache: number”) amounted to 0. Further, in the data set on healthy male subjects (single dose 0.2 mg macitentan), the “Hepatic function abnormal: number of subjects reporting adverse event” value (“Hepatic function abnormal: number” for short) worked out at 0, the “Leukocytosis: number of subjects reporting adverse event” value (from here on “Leukocytosis: number”) came to 0, the “Nasopharyngitis: number of subjects reporting adverse event” value (“Nasopharyngitis: number” for short) came out at 0 and the “Nausea: number of subjects reporting adverse event” value (“Nausea: number” below) turned out to be 0. Further, in the data set with healthy male subjects (single dose 0.2 mg macitentan), the “Neck pain: number of subjects reporting adverse event” value (from here on “Neck pain: number”) is recorded as 0, the “Rhinitis: number of subjects reporting adverse event” value (from here on “Rhinitis: number”) is on record as 0 and the “Vomiting: number of subjects reporting adverse event” value (“Vomiting: number” for short) is given as 0. In the data set with healthy male subjects (single dose 1 mg macitentan), the “Abdominal pain: number” value was 0, the “Back pain: number” value came out at 0, the “Flushing: number” value is given as 0 and the “Headache: number” value is recorded as 0. In the data set with healthy male subjects (single dose 1 mg macitentan), the “Hepatic function abnormal: number” value was 0, the “Leukocytosis: number” value came to 0, the “Nasopharyngitis: number” value is listed as 0 and the “Nausea: number” value was found to be 0. Besides, in the data set on healthy male subjects (single dose 1 mg macitentan), the “Neck pain: number” value was determined as 0, the “Rhinitis: number” value is recorded as 0 and the “Vomiting: number” value is listed as 0. In addition, in the data set with healthy male subjects (single dose 5 mg macitentan), the “Abdominal pain: number” value was 0, the “Back pain: number” value is recorded as 0, the “Flushing: number” value was 0 and the “Headache: number” value came out at 0. Besides, in the data set on healthy male subjects (single dose 5 mg macitentan), the “Hepatic function abnormal: number” value was 0, the “Leukocytosis: number” value worked out at 0, the “Nasopharyngitis: number” value was 0 and the “Nausea: number” value was determined as 0. Besides, in the data set with healthy male subjects (single dose 5 mg macitentan), the “Neck pain: number” value is listed as 0, the “Rhinitis: number” value turned out to be 0 and the “Vomiting: number” value was determined as 0. In the data set on healthy male subjects (single dose 25 mg macitentan), the “Abdominal pain: number” value worked out at 0, the “Back pain: number” value worked out at 0, the “Flushing: number” value is 0 and the “Headache: number” value is recorded as 2. In the data set with healthy male subjects (single dose 25 mg macitentan), the “Hepatic function abnormal: number” value was 0, the “Leukocytosis: number” value is on record as 0, the “Nasopharyngitis: number” value was 1 and the “Nausea: number” value is 0. Further, in the data set with healthy male subjects (single dose 25 mg macitentan), the “Neck pain: number” value worked out at 0, the “Rhinitis: number” value came out at 0 and the “Vomiting: number” value was determined as 0. In the data set with healthy male subjects (single dose 100 mg macitentan), the “Abdominal pain: number” value came to 0, the “Back pain: number” value turned out to be 0, the “Flushing: number” value was found to be 0 and the “Headache: number” value is 1. Besides, in the data set on healthy male subjects (single dose 100 mg macitentan), the “Hepatic function abnormal: number” value is listed as 0, the “Leukocytosis: number” value came to 1, the “Nasopharyngitis: number” value stood at 0 and the “Nausea: number” value amounted to 0. Further, in the data set on healthy male subjects (single dose 100 mg macitentan), the “Neck pain: number” value amounted to 1, the “Rhinitis: number” value was 0 and the “Vomiting: number” value was 0. Further, in the data set with healthy male subjects (single dose 300 mg macitentan), the “Abdominal pain: number” value was 0, the “Back pain: number” value was 1, the “Flushing: number” value is reported as 0 and the “Headache: number” value is 2. Besides, in the data set on healthy male subjects (single dose 300 mg macitentan), the “Hepatic function abnormal: number” value came to 0, the “Leukocytosis: number” value is 0, the “Nasopharyngitis: number” value came out at 0 and the “Nausea: number” value is on record as 0. In the data set with healthy male subjects (single dose 300 mg macitentan), the “Neck pain: number” value is 0, the “Rhinitis: number” value was determined as 0 and the “Vomiting: number” value amounted to 0. Besides, in the data set on healthy male subjects (single dose 600 mg macitentan), the “Abdominal pain: number” value amounted to 1, the “Back pain: number” value amounted to 0, the “Flushing: number” value was 1 and the “Headache: number” value came to 5. Moreover, in the data set with healthy male subjects (single dose 600 mg macitentan), the “Hepatic function abnormal: number” value stood at 1, the “Leukocytosis: number” value came out at 0, the “Nasopharyngitis: number” value is 0 and the “Nausea: number” value is 2. Further, in the data set on healthy male subjects (single dose 600 mg macitentan), the “Neck pain: number” value turned out to be 0, the “Rhinitis: number” value is 2 and the “Vomiting: number” value is on record as 2. For the same compound, the maximum tolerated dose in the data set with healthy male subjects (single dose, healthy male subjects) was determined as 300 mg. Further, the “effects on vital signs, ECG and clinical laboratory variables” value in the data set on healthy male subjects (single doses 0.2 to 600 mg) was “no clinically significant drug-related effects”. Also, the detection in urine result in [2] is “no macitentan and ACT-132577 could be detected”. Moreover, in [3], the half-life was 2 h and the volume of distribution is 1 L/kg. Moreover, in the data set on ETA and ETB receptors, the “selectivity for ETA receptors over ETB receptors” value is “about 50 fold”. Moreover, the half-life in data set [6] (600 mg, apparent terminal half-life, two higher dose groups (300 and 600 mg)) was approximately 16 h. Moreover, in data set [6] (tmax in most subjects, individual values), the time of peak concentration (Tmax) was 4 to 12 h. Moreover, in the data set with total bile salts (single dose 0.2 mg macitentan, P < 0.05 compared with placebo), the “effect on serum total bile salts at the lowest dose” value is “small but statistically significant effect”. In addition, in the data set on total bile salts (single doses of up to 600 mg, 4-h observation period), the “effect on serum total bile salt concentrations” value was “no dose-dependent effect”. In addition, the “effect on circulating bile salts” value in the data set with bile salts was “does not increase circulating bile salts”.
Take `Cc1cc2c(cc1CC(=O)c1sccc1S(=O)(=O)Nc1onc(C)c1Cl)OCO2` [sitaxentan, reference compound]: in data set [5], the “interaction with human hepatic transporters” value is “substrates of and inhibit human hepatic transporters”.
